# Measurements from different studies.
# Protocols differ between the studies behind these lines.
# Target: Cyclin-dependent kinase 2 (CDK2, Homo sapiens, UniProt P24941)
# Method: competition with immobilised ligand
Compound,observed,tested at,remaining binding [%]
c1cncc(-c2cccc(Nc3nccc(NC4CCCCC4)n3)c2)c1,binding,10 µM,81
CNC(=O)[C@@H]1CC[C@@H](n2c(-c3ccc4cnccc4c3)nc3ccc(C(=O)NCc4cccc(C(N)=O)c4)cc32)C1,binding,1 µM,100
O=C(O)c1cc(-c2ccc(C3CCNCC3)cc2)c2ccc(-c3ccc(C(F)(F)F)cc3)cc2c1,cell-free assay,1 µM,100
FC(F)(F)Oc1cccc(-c2cnc3ccc(-c4ccncc4)nn23)c1,cell-free assay,5 µM,81
O=C(c1ccc(Nc2ncc(Cl)c(-c3cc4ccccc4s3)n2)cc1)N1CCC(N2CCCC2)CC1,binding,1 µM,12
Nc1ncc2c(n1)-c1c([nH]c3ccc(C#CC4CC4)cc13)CCCC2,binding,1 µM,85
Cn1nc(C(F)(F)F)cc1-c1cnc(N2CCc3cc(S(=O)(=O)Nc4c(F)cc(Cl)cc4F)cc(N4CCCC4=O)c32)nc1,cell-free assay,1 µM,100
O=C(c1ccc(Nc2nccc(-c3cc4ccccc4s3)n2)cc1)N1CCC(N2CCCC2)CC1,binding,1 µM,84
O=C(Nc1c[nH]nc1C(=O)NC1CCNCC1)c1cc(F)cc(F)c1,binding,1 µM,98
C[C@H]1CCN(c2nccc(-c3cnn4ncccc34)n2)C1,binding,1 µM,95
C[C@@H]1CN(c2ccc3ncc(-c4ccc5[nH]nc(C6CC6)c5c4)n3n2)C[C@H](C)O1,binding,0.5 µM,84
Cc1cc(C)c(-n2ccn3nc(-c4cccnc4)cc23)cc1NC(=O)c1cc(C#N)cc(S(F)(F)(F)(F)F)c1,cell-free assay,0.1 µM,99
CN(CCCC(F)(F)F)c1nccc(-c2cnn3ncccc23)n1,binding,1 µM,100
O=C(c1ccc(Nc2ncc(Cl)c(-c3ccc(Cl)s3)n2)cc1)N1CCC(N2CCCC2)CC1,binding,1 µM,27
COc1ccc2cc(OCC3(C(=O)O)CN(C(=O)c4ccc(F)cc4)C3)ccc2c1,cell-free assay,1 µM,91
N#Cc1ccccc1CSc1nnc2c(n1)[nH]c1ccccc12,binding,10 µM,82
